Measured values taken from ChEMBL document CHEMBL2407075, “Sulphonamido-quinoxalines: search for anticancer agent” (Eur J Med Chem, 2013).

Assays:
Assay type in all cases: functional
[1] = tested on: A498; test: Growth inhibition of human A498 cells assessed as cell growth at 10^-4 M after 48 hrs by sulforhodamine B assay; conditions: A498, 48 h, read-out: Activity
In short: (§1)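 Five-dose NCI-60 run (0.01, 0.1, 1, 10 and 100 µM, as 10-fold dilutions from a DMSO stock made at 400× the top final level). Cells were grown in RPMI 1640 with 5% FBS and 2 mM glutamine and plated for 24 h. They were then exposed for 48 h at 37 °C and 5% CO2. TCA fixation was followed by SRB staining with A515 read-out. Percent growth was taken relative to time-zero and control plates.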

[2] = tested on: UACC-257; test: Growth inhibition of human UACC257 cells assessed as cell growth at 10^-4 M after 48 hrs by sulforhodamine B assay; conditions: UACC-257, 48 h, read-out: Activity
[3] = tested on: HT-29; test: Growth inhibition of human HT-29 cells assessed as cell growth at 10^-4 M after 48 hrs by sulforhodamine B assay; conditions: HT-29, 48 h, read-out: Activity
In short: (§2)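 Five-dose screen at NCI. Cells in RPMI 1640 with 5% FBS and 2 mM L-glutamine, seeded at 5000–40,000 cells/well and grown 24 h at 37 °C, 5% CO2 before dosing, with time-zero plates TCA-fixed. Drug diluted from DMSO stock to 0.01, 0.1, 1, 10 and 100 µM final, 48 h. Cells fixed with cold TCA (10% final), stained with 0.4% SRB and read at 515 nm. Percent growth from Tz, control and test absorbances; GI50, TGI and LC50 from dose-response curves.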

[4] = tested on: NCI-H23; test: Growth inhibition of human NCI-H23 cells assessed as cell growth at 10^-4 M after 48 hrs by sulforhodamine B assay; conditions: NCI-H23, 48 h, read-out: Activity
[5] = tested on: Malme-3M; test: Growth inhibition of human MALME-3M cells assessed as cell growth at 10^-5 M after 48 hrs by sulforhodamine B assay; conditions: read-out: Activity
[6] = tested on: LOX IMVI; test: Growth inhibition of human LOXIMVI cells assessed as cell growth at 10^-5 M after 48 hrs by sulforhodamine B assay; conditions: read-out: Activity
[7] = tested on: NCI-H460; test: Growth inhibition of human NCI-H460 cells assessed as cell growth at 10^-5 M after 48 hrs by sulforhodamine B assay; conditions: NCI-H460, 48 h, read-out: Activity
[8] = tested on: NCI-H322M; test: Growth inhibition of human NCI-H322M cells assessed as cell growth at 10^-5 M after 48 hrs by sulforhodamine B assay; conditions: read-out: Activity
[9] = tested on: SR; test: Growth inhibition of human SR cells assessed as cell growth at 10^-5 M after 48 hrs by sulforhodamine B assay; conditions: read-out: Activity
[10] = Growth inhibition of human Hs 578T cells assessed as cell growth at 10^-6 M after 48 hrs by sulforhodamine B assay; conditions: read-out: Activity; in short: as §2
[11] = tested on: RXF 393; test: Growth inhibition of human RXF393 cells assessed as cell growth at 10^-6 M after 48 hrs by sulforhodamine B assay; conditions: RXF 393, 48 h, read-out: Activity
[12] = tested on: M14; test: Growth inhibition of human M14 cells assessed as cell growth at 10^-6 M after 48 hrs by sulforhodamine B assay; conditions: M14, 48 h, read-out: Activity
[13] = tested on: SW-620; test: Growth inhibition of human SW620 cells assessed as cell growth at 10^-6 M after 48 hrs by sulforhodamine B assay; conditions: SW-620, 48 h, read-out: Activity
[14] = tested on: NCI-H322M; test: Growth inhibition of human NCI-H322M cells assessed as cell growth at 10^-6 M after 48 hrs by sulforhodamine B assay; conditions: read-out: Activity
[15] = tested on: BT-549; test: Growth inhibition of human BT549 cells assessed as cell growth at 10^-7 M after 48 hrs by sulforhodamine B assay; conditions: BT-549, 48 h, read-out: Activity; in short: as §1
[16] = Growth inhibition of human Hs 578T cells assessed as cell growth at 10^-7 M after 48 hrs by sulforhodamine B assay; conditions: read-out: Activity; in short: as §2
[17] = tested on: DU-145; test: Growth inhibition of human DU145 cells assessed as cell growth at 10^-7 M after 48 hrs by sulforhodamine B assay; conditions: DU-145, 48 h, read-out: Activity; in short: as §1
[18] = tested on: OVCAR-3; test: Growth inhibition of human OVCAR3 cells assessed as cell growth at 10^-7 M after 48 hrs by sulforhodamine B assay; conditions: OVCAR-3, 48 h, read-out: Activity
[19] = tested on: LOX IMVI; test: Growth inhibition of human LOXIMVI cells assessed as cell growth at 10^-7 M after 48 hrs by sulforhodamine B assay; conditions: read-out: Activity
[20] = tested on: SN12C; test: Growth inhibition of human SN12C cells assessed as cell growth at 10^-8 M after 48 hrs by sulforhodamine B assay; conditions: read-out: Activity
[21] = tested on: ACHN; test: Growth inhibition of human ACHN cells assessed as cell growth at 10^-8 M after 48 hrs by sulforhodamine B assay; conditions: read-out: Activity; in short: as §1
[22] = tested on: SK-MEL-2; test: Growth inhibition of human SK-MEL-2 cells assessed as cell growth at 10^-8 M after 48 hrs by sulforhodamine B assay; conditions: SK-MEL-2, 48 h, read-out: Activity
[23] = tested on: SF-295; test: Growth inhibition of human SF295 cells assessed as cell growth at 10^-8 M after 48 hrs by sulforhodamine B assay; conditions: SF-295, 48 h, read-out: Activity
[24] = tested on: HCT-116; test: Growth inhibition of human HCT116 cells assessed as cell growth at 10^-8 M after 48 hrs by sulforhodamine B assay; conditions: HCT-116, 48 h, read-out: Activity; in short: as §2
[25] = tested on: A498; test: Growth inhibition of human A498 cells after 48 hrs by sulforhodamine B assay; conditions: A498, 48 h; for CC50: read-out: LC50 (the source's name)
In short: (§3)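 Adherent cells in RPMI 1640 with 5% FBS and 2 mM L-glutamine were plated at 5000–40,000 cells/well and grown 24 h. Five concentrations (0.01–100 µM, DMSO stock) were added for 48 h at 37 °C. Cells were fixed with cold TCA (10% final) and stained with SRB, read at 515 nm. GI50 came from log concentration–growth curves against time-zero and control plates.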

[26] = tested on: IGROV-1; test: Growth inhibition of human IGROV1 cells after 48 hrs by sulforhodamine B assay; conditions: IGROV-1, 48 h; for CC50: read-out: LC50 (the source's name); in short: as §3
[27] = tested on: SW-620; test: Growth inhibition of human SW620 cells after 48 hrs by sulforhodamine B assay; conditions: SW-620, 48 h; for CC50: read-out: LC50 (the source's name); in short: as §3
[28] = tested on: HCT-15; test: Growth inhibition of human HCT15 cells after 48 hrs by sulforhodamine B assay; conditions: HCT-15, 48 h; for CC50: read-out: LC50 (the source's name); in short: as §3
[29] = tested on: NCI-H322M; test: Growth inhibition of human NCI-H322M cells after 48 hrs by sulforhodamine B assay; conditions: for CC50: read-out: LC50 (the source's name); in short: as §3

Row | Structure (SMILES) | growth at 100 µM [1] [%] | growth at 100 µM [2] [%] | growth at 100 µM [3] [%] | growth at 100 µM [4] [%] | growth at 10 µM [5] [%] | growth at 10 µM [6] [%] | growth at 10 µM [7] [%] | growth at 10 µM [8] [%] | growth at 10 µM [9] [%] | growth at 1 µM [10] [%] | growth at 1 µM [11] [%] | growth at 1 µM [12] [%] | growth at 1 µM [13] [%] | growth at 1 µM [14] [%] | growth at 0.1 µM [15] [%] | growth at 0.1 µM [16] [%] | growth at 0.1 µM [17] [%] | growth at 0.1 µM [18] [%] | growth at 0.1 µM [19] [%] | growth at 0.01 µM [20] [%] | other results
1 | O=S(=O)(Nc1ccc(Cl)cc1)c1ccc2nc(-c3ccccc3)c(-c3ccccc3)nc2c1 | 61 | 67 | 53 | 72 | -43 | 3 | -18 | 37 | -48 | 76 | 98 | 94 | 88 | 98 | 81 | 98 | 99 | 97 | 99 | 95 | growth at 0.01 µM [21]: 102%; growth at 0.01 µM [22]: 93%; growth at 0.01 µM [23]: 92%; growth at 0.01 µM [24]: 96%; CC50 [25]: > 100 µM; TGI [26]: > 100 µM; CC50 [26]: > 100 µM; TGI [27]: > 100 µM; CC50 [27]: > 100 µM; TGI [28]: > 100 µM; CC50 [28]: > 100 µM; TGI [29]: > 100 µM; CC50 [29]: > 100 µM
2 | O=S(=O)(Nc1ccccn1)c1ccc2nc(-c3ccccc3)c(-c3ccccc3)nc2c1 | 49 | 53 | 24 | 42 | -40 | -93 | 1 | 35 | -42 | 65 | 96 | 98 | 87 | 108 | 81 | 94 | 99 | 92 | 97 | 95 | growth at 0.01 µM [21]: 99%; growth at 0.01 µM [22]: 99%; growth at 0.01 µM [23]: 86%; growth at 0.01 µM [24]: 97%; GI50 [25]: 1.67 µM; CC50 [25]: > 100 µM; TGI [26]: > 100 µM; CC50 [26]: > 100 µM; TGI [27]: > 100 µM; CC50 [27]: > 100 µM; TGI [28]: > 100 µM; CC50 [28]: > 100 µM; TGI [29]: > 100 µM; CC50 [29]: > 100 µM
